Results published in ChEMBL document CHEMBL5712892, “EZH1 and EZH2 promote skeletal growth by repressing inhibitors of chondrocyte proliferation and hypertrophy” (Nat Commun, 2016).
Activity calls are given as the source filed them. No cut-off for these calls is given here.

Tests used:
EZH1/2 (Mus musculus) [1] = biological target: T1, EZH1/2 (Mus musculus) (UniProt Q61188+P70351); assay: Inhibition of Ezh1/2 in wild-type C57BL/6 mouse fetal metatarsal bone assessed as reduction in H3K27me3 expression at 2 microM by immunohistochemical analysis; assay type: tissue-based
In short: (§1)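 E18 wild-type C57BL/6 metatarsals cultured 3 days with DMSO or 2 µM UNC1999, added at start and refreshed day 2. Paraffin sections were proteinase K retrieved (100 µg ml-1, 30 min, room temperature) and peroxidase blocked. They were immunostained with anti-H3K27me2 or anti-H3K27me3 (1:1,000) by ABC/DAB.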

EZH1/2 (Mus musculus) [2] = biological target: T1, EZH1/2 (Mus musculus); assay: Inhibition of Ezh1/2 in wild-type C57BL/6 mouse isolated primary chondrocytes assessed as reduction in cell proliferation at 2 uM by [3H]thymidine based liquid scintillation counting analysis; conditions: Primary chondrocyte
In short: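 Monolayer primary chondrocytes (2×10^5 per well) from 1-week-old wild-type mice were treated with DMSO or 2 µM UNC1999 from 16 h after plating. At 24 h after plating they were labelled with 1 µCi 3H-thymidine for 16 h, washed and collagenase-detached. Radioactivity was read by liquid scintillation counting; N = 6.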

EZH1/2 (Mus musculus) [3] = biological target: T1, EZH1/2 (Mus musculus); assay: Inhibition of Ezh1/2 in wild-type C57BL/6 mouse isolated primary chondrocytes assessed as increase in Cdkn2a expression at 2 uM by RT-PCR analysis; assay type: cell-based; conditions: Primary chondrocyte
In short: (§2)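 Monolayer primary chondrocytes from 1-week-old wild-type mice received DMSO or UNC1999 (2 µM final) 16 h after plating. RNA was extracted and Cdkn2a and Cdkn2b mRNA quantified by real-time RT-PCR; N = 6.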

EZH1/2 (Mus musculus) [4] = biological target: T1, EZH1/2 (Mus musculus); assay: Inhibition of Ezh1/2 in wild-type C57BL/6 mouse isolated primary chondrocytes assessed as increase in Cdkn2b expression at 2 uM by RT-PCR analysis; assay type: cell-based; conditions: Primary chondrocyte; in short: as §2
EZH1/2 (Mus musculus) [5] = biological target: T1, EZH1/2 (Mus musculus); assay: Inhibition of Ezh1/2 in wild-type C57BL/6 mouse isolated primary chondrocytes transfected with Cdkn2a SiRNA assessed as reduction in cell proliferation at 2 uM measured after 24 hrs by [3H]thymidine based liquid scintillation counting analysis; conditions: Primary chondrocyte
In short: (§3)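 Primary chondrocytes (1×10^5 per well) from 1-week-old wild-type mice were hyaluronidase-treated (5 U ml-1, 6 h) at 40 h. They were then transfected with 40 pmol siRNA against Cdkn2a and/or Cdkn2b, or scrambled control, using Lipofectamine 2000. DMSO or 2 µM UNC1999 was added 16 h post-transfection. Proliferation was measured 24 h later by 3H-thymidine uptake and scintillation counting; N = 6.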

EZH1/2 (Mus musculus) [6] = biological target: T1, EZH1/2 (Mus musculus); assay: Inhibition of Ezh1/2 in wild-type C57BL/6 mouse isolated primary chondrocytes transfected with Cdkn2b SiRNA assessed as reduction in cell proliferation at 2 uM measured after 24 hrs by [3H]thymidine based liquid scintillation counting analysis; conditions: Primary chondrocyte; in short: as §3
EZH1/2 (Mus musculus) [7] = biological target: T1, EZH1/2 (Mus musculus); assay: Inhibition of Ezh1/2 in wild-type C57BL/6 mouse isolated primary chondrocyte monolayer culture assessed as increase in Igfbp3 expression at 2 uM by immunostaining analysis; assay type: cell-based
EZH1/2 (Mus musculus) [8] = biological target: T1, EZH1/2 (Mus musculus); assay: Inhibition of Ezh1/2 in wild-type C57BL/6 mouse isolated primary chondrocyte monolayer culture assessed as increase in Igfbp5 expression at 2 uM by immunostaining analysis; assay type: cell-based
EZH1/2 (Mus musculus) [9] = biological target: T1, EZH1/2 (Mus musculus); assay: Inhibition of Ezh1/2 in wild-type C57BL/6 mouse isolated primary chondrocyte pellets assessed as reduction in H3K27me2 level at 2 uM measured after 1 week by immunohistological staining based assay; assay type: cell-based; conditions: time 1.0 weeks
In short: (§4)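 Chondrocyte pellets (2.4×10^5 cells, from 1-week-old wild-type mice) were kept in 0.1% FBS medium with DMSO or 2 µM UNC1999 from 16 h, refreshed every other day, for 1 week. Sections were immunostained for H3K27me2 or H3K27me3 (1:1,000, proteinase K retrieval, DAB).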

EZH1/2 (Mus musculus) [10] = biological target: T1, EZH1/2 (Mus musculus); assay: Inhibition of Ezh1/2 in wild-type C57BL/6 mouse isolated primary chondrocyte pellets assessed as reduction in H3K27me3 level at 2 uM measured after 1 week by immunohistological staining based assay; assay type: cell-based; conditions: time 1.0 weeks; in short: as §4
EZH1/2 (Mus musculus) [11] = biological target: T1, EZH1/2 (Mus musculus); assay: Inhibition of Ezh1/2 in wild-type C57BL/6 mouse isolated primary chondrocyte pellets assessed as reduction in cell hypertrophy at 2 uM measured after 1 week by alcian blue staining based assay; conditions: time 1.0 weeks
In short: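 Wild-type chondrocyte pellets were cultured in 0.1% FBS medium with DMSO or 2 µM UNC1999 (from 16 h, refreshed every other day). Alcian blue-stained histological sections were examined for cell size at different time points, including 1 week.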

EZH1/2 (Mus musculus) [12] = biological target: T1, EZH1/2 (Mus musculus); assay: Inhibition of Ezh1/2 in wild-type C57BL/6 mouse isolated primary chondrocyte pellets assessed as reduction in Col10a1 expression at 2 uM by RT-PCR analysis; assay type: cell-based
In short: (§5)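 Pellets of 2.4×10^5 primary chondrocytes from 1-week-old wild-type mice (400 g, 10 min) were cultured up to 4 weeks, switched to 0.1% FBS medium after 16 h. DMSO or UNC1999 (2 µM final) was added at 16 h and refreshed every other day. Col10a1, Ihh, Igfbp3 and Igfbp5 mRNA were measured by real-time RT-PCR at several time points; two-way ANOVA, N = 6.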

EZH1/2 (Mus musculus) [13] = biological target: T1, EZH1/2 (Mus musculus); assay: Inhibition of Ezh1/2 in wild-type C57BL/6 mouse isolated primary chondrocyte pellets assessed as reduction in Ihh expression at 2 uM by RT-PCR analysis; assay type: cell-based; in short: as §5
EZH1/2 (Mus musculus) [14] = biological target: T1, EZH1/2 (Mus musculus); assay: Inhibition of Ezh1/2 in wild-type C57BL/6 mouse isolated primary chondrocyte pellets assessed as increase in Igfbp5 expression at 2 uM by RT-PCR analysis; assay type: cell-based; in short: as §5
EZH1/2 (Mus musculus) [15] = biological target: T1, EZH1/2 (Mus musculus); assay: Inhibition of Ezh1/2 in wild-type C57BL/6 mouse isolated primary chondrocyte pellets assessed as increase in Igfbp3 expression at 2 uM by RT-PCR analysis; assay type: cell-based; in short: as §5
EZH1/2 (Mus musculus) [16] = biological target: T1, EZH1/2 (Mus musculus); assay: Inhibition of Ezh1/2 in wild-type C57BL/6 mouse fetal metatarsal bone assessed as reduction in H3K27me2 expression at 2 microM by immunohistochemical analysis; assay type: tissue-based; in short: as §1
EZH1/2 (Mus musculus) [17] = biological target: T1, EZH1/2 (Mus musculus); assay: Inhibition of Ezh1/2 in wild-type C57BL/6 mouse fetal metatarsal bone assessed as reduction in hypertrophic cell size at 2 uM; assay type: tissue-based
In short: (§6)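 Fetal metatarsals (middle three) from E18 wild-type C57BL/6 mice cultured 3 days at 37 °C, 5% CO2 in α-MEM with 0.2% BSA, 0.1 mM β-glycerophosphate, 50 µg ml-1 ascorbic acid. DMSO or UNC1999 (2 µM), ± Igf1 100 ng ml-1, Igfbp3 50 nM or Igfbp5 50 nM, added at start and refreshed day 2. Hypertrophic cell heights averaged within a 100×100 µm area at HZ centre; N = 6.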

EZH1/2 (Mus musculus) [18] = biological target: T1, EZH1/2 (Mus musculus); assay: Inhibition of Ezh1/2 in Igf1-treated wild-type C57BL/6 mouse fetal metatarsal bone assessed as reduction in hypertrophic cell size at 2 uM; assay type: tissue-based; in short: as §6
EZH1/2 (Mus musculus) [19] = biological target: T1, EZH1/2 (Mus musculus); assay: Inhibition of Ezh1/2 in Igfbp3-treated wild-type C57BL/6 mouse fetal metatarsal bone assessed as reduction in hypertrophic cell size at 2 uM; assay type: tissue-based; in short: as §6
EZH1/2 (Mus musculus) [20] = biological target: T1, EZH1/2 (Mus musculus); assay: Inhibition of Ezh1/2 in wild-type C57BL/6 mouse fetal metatarsal bone assessed as increase in Igfbp3 expression at 2 uM by immunostaining assay; assay type: tissue-based
EZH1/2 (Mus musculus) [21] = biological target: T1, EZH1/2 (Mus musculus); assay: Inhibition of Ezh1/2 in wild-type C57BL/6 mouse fetal metatarsal bone assessed as increase in Igfbp5 expression at 2 uM by immunostaining assay; assay type: tissue-based
EZH1/2 (Mus musculus) [22] = biological target: T1, EZH1/2 (Mus musculus); assay: Inhibition of Ezh1/2 in Igfbp5-treated wild-type C57BL/6 mouse fetal metatarsal bone assessed as reduction in hypertrophic cell size at 2 uM; assay type: tissue-based; in short: as §6

inhibition (EZH1/2 (Mus musculus) [1]): Active
inhibition (EZH1/2 (Mus musculus) [2]): Active
inhibition (EZH1/2 (Mus musculus) [3]): Active
inhibition (EZH1/2 (Mus musculus) [4]): Active
inhibition (EZH1/2 (Mus musculus) [5]): inactive
inhibition (EZH1/2 (Mus musculus) [6]): inactive
inhibition (EZH1/2 (Mus musculus) [7]): Active
inhibition (EZH1/2 (Mus musculus) [8]): inactive
inhibition (EZH1/2 (Mus musculus) [9]): Active
inhibition (EZH1/2 (Mus musculus) [10]): Active
inhibition (EZH1/2 (Mus musculus) [12]): Active
inhibition (EZH1/2 (Mus musculus) [13]): Active
inhibition (EZH1/2 (Mus musculus) [14]): Active
inhibition (EZH1/2 (Mus musculus) [15]): inactive
inhibition (EZH1/2 (Mus musculus) [16]): Active
inhibition (EZH1/2 (Mus musculus) [20]): Active
inhibition (EZH1/2 (Mus musculus) [21]): Active
Compound: CCCc1cc(C)[nH]c(=O)c1CNC(=O)c1cc(-c2ccc(N3CCN(C(C)C)CC3)nc2)cc2c1cnn2C(C)C
inhibition (EZH1/2 (Mus musculus) [11]): Active
inhibition (EZH1/2 (Mus musculus) [17]): Active
inhibition (EZH1/2 (Mus musculus) [18]): inactive
inhibition (EZH1/2 (Mus musculus) [19]): Active
inhibition (EZH1/2 (Mus musculus) [22]): Active
